TRPML3 agonist: activates the human TRPML3 channel; actives 0.29% (n = 220,000); activation, % at 3 µM; HEK293 TRPML3-YFP, Fluo-8 calcium fluorescence; 100% = the carbachol control signal; AID 1448; Q8TDD5;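 active = activation above its plate's cutoff, the mean activation of the plate's test wells plus 3 SD, cut at about 12% in these data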
Target sequence (Q8TDD5 whole entry, looked up): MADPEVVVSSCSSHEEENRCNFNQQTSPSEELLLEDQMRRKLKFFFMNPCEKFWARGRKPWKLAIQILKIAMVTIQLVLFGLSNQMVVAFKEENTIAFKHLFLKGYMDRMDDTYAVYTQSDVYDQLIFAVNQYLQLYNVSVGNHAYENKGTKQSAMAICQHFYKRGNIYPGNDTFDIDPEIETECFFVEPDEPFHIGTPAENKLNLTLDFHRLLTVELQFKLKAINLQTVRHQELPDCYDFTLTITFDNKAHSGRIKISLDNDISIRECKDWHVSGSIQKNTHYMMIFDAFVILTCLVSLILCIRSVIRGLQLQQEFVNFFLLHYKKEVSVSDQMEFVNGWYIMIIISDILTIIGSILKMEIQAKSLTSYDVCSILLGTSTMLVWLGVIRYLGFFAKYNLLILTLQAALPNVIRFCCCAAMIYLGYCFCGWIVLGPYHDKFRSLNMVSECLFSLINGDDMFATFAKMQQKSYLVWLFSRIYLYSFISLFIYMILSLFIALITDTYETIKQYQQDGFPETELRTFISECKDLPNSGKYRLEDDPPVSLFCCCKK
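Test system – HEK293 line with stable expression of human TRPML3-YFP channel · Control set – carbachol 87 µM final as high control (100%), DMSO as low control (0%) · Signal – Fluo-8 calcium dye fluorescence, ex 470-495, em 515-575 nm · Incubation – 1-h 37 °C dye load, 5-s basal, 120-s post-compound reads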
CHO-K1 Ca ag: nonselective activator or artifact in parental CHO-K1 cells; activation, % at 3 µM; Fluo-8 calcium fluorescence; scaled to maximal ATP response, vehicle zero; actives 0.48% (n = 360,000); in the data active = activation above about 15%;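 note: untransfected CHO-K1 host cells lacking M1 receptor as counterscreen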
TRPN1 ag: zebrafish TRPN1 (NompC) channel agonism; AID 1424; activation, % at 3 µM; actives 0.18% (n = 220,000); HEK293 zebrafish TRPN1-YFP, Fluo-8 calcium fluorescence; 100% = response to 87 µM carbachol;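 active = activation above its plate's cutoff, the mean activation of test wells on that plate plus 3 SD, cut at about 19% in these data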
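System: zebrafish TRPN1-YFP in HEK293 cells / Dosing: 3 µM single point / Timing: dye loading 1 h at 37 °C, then 30 min room temperature / Signal: Fluo-8 calcium fluorescence, excitation 470-495 nm, emission 515-575 nm / Read-out basis: percent activation from peak over basal fluorescence ratio, control-normalized / Control set: high carbachol 87 µM, low DMSO alone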
CHO-K1 Ca antag: counter-screen for M1 antagonists: effect in parental CHO-K1 cells; ATP-induced calcium, Fluo-8 fluorescence; inhibition, % at 3 µM; actives 0.6% (n = 360,000);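 active = inhibition above a per-plate cutoff, the plate's mean sample inhibition plus 3 SD, cut at about 24% in these data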
CHO-K1 Ca PAM: counter-screen for M1 PAMs: effect in parental CHO-K1 cells | ATP EC20, Fluo-8 calcium fluorescence; 0% at ATP EC20, 100% at ATP max | activation, % at 3 µM | actives 0.02% (n = 360,000);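 active = activation above the run cutoff, the mean activation of all test compounds plus 3 SD, cut at about 40% in these data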;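 note: peak over basal fluorescence ratio in a 140 s read after ATP addition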
TRPN1 counter: zebrafish TRPN1 agonism as TRPML3 agonist counter-screen; shares compounds with TRPML3 agonist; HEK293 zebrafish TRPN1-YFP, Fluo-8 calcium fluorescence; scaled: carbachol wells 100%, DMSO wells 0%; activation, % at 3 µM; actives 10% (n = 310);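 active = mean activation over replicates above a set limit taken from the earlier TRPN1 channel primary screen, cut at about 19% in these data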
TRPML3 confirm: human TRPML3 agonism, confirmation; activation, % at 3 µM; AID 1526; HEK293 TRPML3-YFP, Fluo-8 calcium fluorescence; 100% set by carbachol, 0% by DMSO; actives 80% (n = 310); shares compounds with TRPML3 agonist;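 active = activation above a set limit derived from the earlier primary screen, cut at about 12% in these data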
A number is an active result; n = inactive; x = no result shown. Only some compounds are listed: those with a hit (about 1.2% of all), similar ones and a draw of the others.

SMILES | TRPML3 agonist | CHO-K1 Ca ag | TRPN1 ag | CHO-K1 Ca antag | CHO-K1 Ca PAM | TRPN1 counter | TRPML3 confirm
O=C(C1Cc2ccccc2CN1S(=O)(=O)c1cccs1)N1CCCCC1 (centres undefined) | 15 | n | n | n | n | n | 52
NC(c1csc(NC(=O)Nc2ccc(OC(F)(F)F)cc2)n1)C1CCCCC1 (centres undefined) | x | n | x | n | n | x | x
CC(C)c1cccc(-c2csc(C(C)(O)c3ccncc3)n2)c1 (centres undefined) | x | n | x | n | n | x | x
CCN(C1CCCCC1)S(=O)(=O)c1ccc(OC)c(C)c1 | 26 | n | n | n | n | n | 87
CCOc1ccc(S(=O)(=O)N2CCN(C)CC2)c(C)c1C | n | n | n | n | n | x | x
Cc1cc(C)c(S(=O)(=O)Cc2ccc(Cl)cc2)c(=O)[nH]1 | n | n | n | n | n | x | x
CC(C)C(=O)N1CCCC1(C)C(=O)Nc1ccc2c(c1)OCO2 (centres undefined) | x | n | x | n | n | x | x
O=S(=O)(C=C(c1ccccc1)c1ccccc1)c1ccccc1 | 83 | n | n | n | n | n | 64
CCCOc1cc(N(CC)CC)ccc1/C=C(/C#N)c1nc2ccc(C)cc2[nH]1 | 13 | 17 | n | 35 | n | 24 | 13
CC(=O)Nc1cc(-c2ccoc2)cn2c(-c3ccccc3)cnc12 | x | n | x | n | n | x | x
CCC(c1nnnn1-c1ccc2c(c1)OCCO2)N1CCN(c2ccccc2OC)CC1 (centres undefined) | x | n | x | n | n | x | x
Nc1nc(=S)ss1 | x | n | x | n | n | x | x
C[C@@H]1CN([C@@H](C)CO)C(=O)c2cc(NS(=O)(=O)c3ccc(F)cc3)ccc2O[C@@H](C)CCCCO[C@H]1CN(C)C(=O)NC1CCCCC1 | x | n | x | n | n | x | x
COc1ccccc1N1CCN(C(=O)C2CCCCN2S(=O)(=O)c2ccc(C)cc2)CC1 (centres undefined) | 14 | n | n | n | n | n | n
c1ccc2c(c1)C1=NCCN1c1ccccc1-2 | x | n | x | n | n | x | x
CCN(C1CCCCC1)S(=O)(=O)c1cc(C)ccc1OC | 22 | n | n | n | n | n | 35
O=C(C1Cc2ccccc2CN1S(=O)(=O)c1ccc(F)cc1)N1CCCCC1 (centres undefined) | 64 | n | n | n | n | n | 127
COc1cccc(CN(CC2CCCO2)S(=O)(=O)c2ccc(S(=O)(=O)N(C)C)cc2)c1 (centres undefined) | 14 | n | n | n | n | n | 17
CC1(C(=O)NS(=O)(=O)c2ccc3ccccc3c2)CCN1C(=O)Cc1ccc(-c2ccccc2)cc1 (centres undefined) | x | n | x | n | n | x | x
CCN(CC)C(=O)C1=C(C)N(Cc2ccc(OC)cc2)C(=O)C(CC(=O)NCC2CCCCC2)C1 (centres undefined) | x | n | x | n | n | x | x
Cc1cc(CSc2ccccc2)ccc1NC(=O)c1ccc(C)c([N+](=O)[O-])c1 | n | n | n | n | n | x | x
Cc1cccc(-c2noc(CN(C(C)C)S(=O)(=O)c3ccc(F)cc3)n2)c1 | 75 | n | n | n | n | n | 56
CCC1CCCCN1S(=O)(=O)c1ccccc1[N+](=O)[O-] (centres undefined) | 22 | n | n | n | n | n | 22
COc1ccc(CNCCNC(=O)c2nonc2N)cc1OC | n | n | n | n | n | x | x
COC(=O)c1[nH]c2c(c1C)C(=O)CC(c1cccs1)C2 (centres undefined) | 26 | n | n | n | n | n | n
SMILES | TRPML3 agonist | CHO-K1 Ca ag | TRPN1 ag | CHO-K1 Ca antag | CHO-K1 Ca PAM | TRPN1 counter | TRPML3 confirm
CC1CCN(S(=O)(=O)c2ccc3ccccc3c2)CC1 | 22 | n | n | n | n | n | 43
CC1CCN(S(=O)(=O)c2ccc(Br)s2)CC1 | 20 | n | n | n | n | n | 19
O=C(CSc1nc(-c2ccco2)cc(C(F)(F)F)n1)Nc1ccc2c(c1)CCC2 | n | n | n | n | n | x | x
CCCCn1nnnc1C(c1ccccc1)N1CCN(c2ncccc2C(F)(F)F)CC1 (centres undefined) | x | n | x | n | n | x | x
COc1ccc(/C=C2\C(=O)NC(=S)N2C(=O)c2ccc(F)cc2)cc1 | 14 | n | n | n | n | n | n
COc1cccc(Nc2nc(C(N)Cc3ccc(C(F)(F)F)cc3)cs2)n1 (centres undefined) | x | n | x | n | n | x | x
O=C1C2C3C=CC(C3)C2C(=O)N1c1ccc(N2CCN(c3ccccn3)CC2)c([N+](=O)[O-])c1 (centres undefined) | 16 | n | n | n | n | n | 21
CCOC(=O)N1CCN(C(=O)c2ccc(OC)c(OC)c2)CC1 | n | n | n | n | n | x | x
CC(=O)N1CCc2c(sc(NC(=O)c3ccc([N+](=O)[O-])o3)c2C(N)=O)C1 | x | n | x | n | n | x | x
O=S(=O)(NCCNc1ncc(C(F)(F)F)cc1Cl)C(F)(F)F | 14 | n | n | n | n | 21 | n
CCCC(=O)N1CCOCC1c1cc(C(=O)NCc2ccccc2)no1 (centres undefined) | x | n | x | n | n | x | x
CCCCC(CC)C(=O)Nc1ncc([N+](=O)[O-])s1 (centres undefined) | 13 | n | n | 26 | n | n | n
CCOC(=O)C1=C[C@@H](CC)N(S(=O)(=O)c2ccc(C)cc2)[C@H]1c1ccccc1 | x | n | x | n | n | x | x
CC(=O)Nc1ccc(Nc2c3c4c(cccc4n(C)c2=O)C(=O)c2ccccc2-3)cc1 | n | n | n | n | n | x | x
Cc1onc(-c2ccccc2Cl)c1C(=O)Nc1cccc(-c2nc3ncccn3c2C)c1 | 12 | n | n | n | n | n | 13
Cc1ccc2nc(SCC(=O)Nc3ccc(C(N)=O)cc3)[nH]c2c1 | n | n | n | n | n | x | x
Cc1cc(NS(=O)(=O)c2ccc(NC(=O)c3c(F)c(F)c(F)c(F)c3F)cc2)nc(C)n1 | x | n | x | n | n | x | x
Cc1ccc(S(=O)(=O)N(Cc2ccc(F)cc2)Cc2ccco2)cc1 | n | n | n | n | n | x | x
O=C(O/N=C1\CCCCC1c1ccc([N+](=O)[O-])cc1[N+](=O)[O-])c1c(F)cccc1F (centres undefined) | 57 | n | n | n | n | n | n
CC1CCN(S(=O)(=O)c2ccc(C(C)C)cc2)CC1 | 68 | n | n | n | n | n | 118
CCC(=O)c1ccc(OCC(O)CNCc2ccc(F)cc2)cc1 (centres undefined) | n | n | n | n | n | x | x
COc1ccc(S(=O)(=O)N2CCCCCC2)cc1N(C)S(=O)(=O)c1ccc(C)cc1 | 55 | n | n | n | n | n | 49
C[C@H](CO)N1C[C@H](C)[C@@H](CN(C)Cc2ccc(C(=O)O)cc2)Oc2ncc(-c3ccc(C(=O)N(C)C)cc3)cc2C1=O | x | n | x | n | n | x | x

Screens deposited in PubChem by The Scripps Research Institute Molecular Screening Center.
